TAAR1 agonist: human TAAR1 agonists, primary screen, Fluo-8 calcium fluorescence, CHO RD-HGA16 cells; vehicle wells 0%, saturating PEA agonist 100%; AID 624467, 2012; activation, % at 3 µM; 360,000 compounds, 0.99% hits;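 active = activation above the mean activation of all test compounds in the run plus 3 SD, cut at about 38% in these data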
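Assay system: CHO-derived RD-HGA16 cells with stable Gα16 and human TAAR1; timing: 17-24 h seeding, 75 min 37 °C dye, 30 min RT; read-out: % activation from peak over basal fluorescence ratio, DMSO-to-PEA scaled; measured by: kinetic Fluo-8 calcium fluorescence; benchmarks: low control DMSO, high control PEA (EC100); doses: 3 µM single concentration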
OXTR ag: human OXTR agonists, primary screen, fluorescence, CHO-OTR cells, Fluo-8 calcium. Oxytocin receptor (Homo sapiens), P30559. Fluo-8 calcium fluorescence; normalized: DMSO 0%, oxytocin 100%. activation, % at 3 µM. 320,000 compounds, 0.32% hits. AID 2435, 2010;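 active = activation above the mean of all tested compounds plus 3 SD, cutoff set per screening run, cut at about 20% in these data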;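 note: peak over basal fluorescence ratio from a 100 s FLIPR kinetic read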
Target sequence (P30559 whole entry, looked up): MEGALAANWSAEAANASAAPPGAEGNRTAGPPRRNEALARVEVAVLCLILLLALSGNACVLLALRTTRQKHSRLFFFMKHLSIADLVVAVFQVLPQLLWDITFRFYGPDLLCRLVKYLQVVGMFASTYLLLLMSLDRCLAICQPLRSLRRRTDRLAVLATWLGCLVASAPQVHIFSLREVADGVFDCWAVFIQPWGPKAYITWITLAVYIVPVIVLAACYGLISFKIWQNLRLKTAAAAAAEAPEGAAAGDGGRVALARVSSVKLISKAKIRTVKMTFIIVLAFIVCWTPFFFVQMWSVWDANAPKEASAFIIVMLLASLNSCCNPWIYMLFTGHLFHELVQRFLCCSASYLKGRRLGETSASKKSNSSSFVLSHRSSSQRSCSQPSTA
TAAR1 antagonist: human TAAR1 antagonists, primary screen, Fluo-8 calcium fluorescence, CHO RD-HGA16 cells | antagonist | inhibition, % at 3 µM | 360,000 compounds, 1.5% hits | AID 624466, 2012;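 active = inhibition above a per-plate cutoff, the mean inhibition of test compounds on that plate plus 3 SD, cut at about 49% in these data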;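 note: 0% = DMSO plus EC80 beta-PEA response and 100% = DMSO alone without agonist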
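Test system: RD-HGA16 CHO cells with stable hTAAR1 and Gα16 / Probe or stimulus: EC80 β-phenethylamine stimulus / Times: seeding 17-24 h prior, 75-min 37 °C, 30-min RT dye loading / Detection: Fluo-8 calcium-sensitive fluorescence / Read-out basis: % inhibition scaled between DMSO and EC80 PEA controls / Repeats: singlicate, one well per test compound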
V1R ag counter: agonists of human V1a receptor, primary screen, counter-screen for OXTR agonist project, fluorescence, CHO-V1R cells; 320,000 compounds, 0.25% hits; activation, % at 3 µM; Fluo-8 calcium fluorescence, agonist mode; 0% DMSO, 100% 3 nM vasopressin; AID 2797, 2010; Vasopressin V1a receptor (Homo sapiens), P37288;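 active = activation above the mean activation of all tested compounds plus 3 SD, per screening run, cut at about 20% in these data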;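 note: signal is peak over basal fluorescence ratio across a 100 second FLIPR read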
OXTR potentiate: human OXTR potentiators, primary screen, fluorescence, CHO-OTR cells, Fluo-8 calcium. Oxytocin receptor (Homo sapiens), P30559. Fluo-8 calcium fluorescence, potentiator mode; 0% = oxytocin EC15, 100% = EC100. activation, % at 3 µM. 320,000 compounds, 0.061% hits;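 active = activation above that plate's cutoff, the mean activation of tested compounds plus 3 SD, cut at about 6.6% in these data, passing the limit was not always enough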;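 note: 100% uses oxytocin at 75 nM as the full agonist control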
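System: human OTR in CHO cells; Also added: sub-maximal oxytocin, roughly EC15; Timing: compound 6 min at room temperature before oxytocin, 100 s read; Technique: Fluo-8 intracellular calcium fluorescence, ex 470-495, em 515-575 nm; Controls: oxytocin EC15 low and EC100 high; Replication: singlicate.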
Starred values were filed as active, the others as inactive; . = no result given; ! = a repeat was not active. An excerpt weighted towards active compounds, which were near 2.3% of everything screened.

SMILES	TAAR1 agonist	OXTR ag	TAAR1 antagonist	V1R ag counter	OXTR potentiate
O=C(COC(=O)c1cnccn1)c1ccc(Cl)cc1	0.8	0.9	-14.9	1.5	-3.3
CCN(CC)c1ccc2cc(-c3nnc(-c4ccncc4)o3)c(=O)oc2c1	39.7*	.	23.5	.	.
COC(=O)C1=C(C)N(C)C(=NCc2cccc(C(F)(F)F)c2)NC1c1ccccc1C(F)(F)F (centres undefined)	10.7	.	26.3	.	.
COc1ccc(-c2cc(NC(C)=O)c3ncc(-c4ccc(OC)c(OC)c4)n3c2)c(OC)c1	-0.9	.	-8.9	.	.
COc1ccccc1CNC(=O)Nc1nc(C(N)Cc2ccc(Cl)cc2)cs1 (centres undefined)	44.7*	.	50.7*	.	.
COc1ccc2[nH]c(=O)c(CN(Cc3cccs3)S(=O)(=O)c3c(C)ccc4nsnc34)cc2c1	29.9	0.2	54.6*	1.3	0.5
CCOc1ccccc1N1CCN(c2nc(N)c(C#N)c(CC#N)c2C#N)CC1	19.1	1.7	50.0*	2.7	-20.1
CNC(=O)/C(C#N)=C/c1c(N2CCN(c3ccc(OC)cc3)CC2)nc2c(C)cccn2c1=O	8.0	-2.2	2.1	2.9	-9.7
CCOC(=O)/C(=C\Nc1ccc(OCc2ccccc2)cc1)NC(=O)c1ccccc1	1.6	.	-3.6	.	.
CCN(c1cccc(C)c1)S(=O)(=O)c1ccc2c3c(cccc13)C(=O)N2	9.9	-1.9	54.0*	-0.5	-17.3
O=C(Nc1cccc(S(=O)(=O)N2CCOCC2)c1)c1ccc(=O)[nH]c1	-0.1	1.0	-0.4	0.5	5.0
O=C(Nc1ccc2c(c1)CCC2)C1CCN(c2c3c(nc4ncnn24)CCC3)CC1	12.8	-0.8	-14.5	3.5	-4.7
CCOc1cc(N2CCOCC2)c(OCC)cc1NC(=O)c1cc(-c2ccco2)nc2ccccc12	15.3	-0.9	70.9*	-0.5	-2.6
CC(C)c1nnc(NC(=O)C2c3ccccc3Oc3ccccc32)s1	42.4*	6.6	-2.0	4.4	-3.8
COc1ccc(NC(=O)COC(=O)c2ccc(Cl)c(S(N)(=O)=O)c2)c([N+](=O)[O-])c1	2.4	1.6	-2.0	3.3	-20.5
CCOCCCNC(=O)C(c1ccc(OC)cc1)N(Cc1cccs1)C(=O)c1ccccn1 (centres undefined)	17.6	0.2	50.3*	1.6	-6.6
CC(=O)c1ccc(Nc2nc(C(N)Cc3ccc(Cl)cc3)cs2)cc1 (centres undefined)	49.7*	.	6.9	.	.
NC(CCc1ccccc1)c1csc(Nc2ccc(C(=O)c3ccccc3)cc2)n1 (centres undefined)	40.8*	.	34.2	.	.
CCOCCCNC(=O)C(c1ccc(OC)cc1)N(Cc1ccc2c(c1)OCO2)C(=O)c1ccccn1 (centres undefined)	6.2	-0.5	-4.1	-0.5	-6.5
Cc1nc2sc(C(c3ccco3)N3CCN(c4ccccc4F)CC3)c(O)n2n1 (centres undefined)	19.6	0.5	-1.8	0.9	-5.2
CC(=O)c1cccc(NC(=O)c2ccc(N(C)S(=O)(=O)c3ccc(C)cc3)cc2)c1	6.9	2.1	54.9*	8.1	-10.2
COc1ccc(CCNC(=O)C(=O)NCC2OCCN2S(=O)(=O)c2cc(F)ccc2F)cc1 (centres undefined)	14.8	3.4	55.2*	3.4	-5.6
COc1cccc(Nc2nc(C(N)Cc3ccc(Cl)cc3)cs2)n1 (centres undefined)	64.5*	.	55.2*	.	.
O=C(c1ccc([N+](=O)[O-])cc1[N+](=O)[O-])n1cnc2ccccc21	16.4	-0.9	51.6*	1.2	-16.5
Cc1ccc(C(=O)OCc2cc3ccccc3[nH]c2=O)cc1	42.2*	-0.3	32.9	1.9	-13.7
SMILES	TAAR1 agonist	OXTR ag	TAAR1 antagonist	V1R ag counter	OXTR potentiate
COc1cccc(C(=O)Nc2ccccc2)c1	14.8	-1.6	-6.6	-0.1	-3.8
Cc1ccc2sc(NC(=O)c3cccc(N4C(=O)CCC4=O)c3)nc2c1C	47.8*	16.9	45.4	12.9	-17.1
Cc1ccc(C(=O)NNC(=O)c2ccc(NS(=O)(=O)c3cccs3)cc2)o1	11.6	1.6	-2.3	1.2	2.5
N#C/C(=C\c1ccc(N2CCOCC2)o1)c1ccccc1	20.6	1.5	23.5	1.1	0.8
COc1ccc(CCNC(=O)c2cc(C(=O)c3cc(C)ccc3O)cn(CCc3ccc(OC)cc3)c2=O)cc1	4.1	0.6	54.3*	1.2	-8.1
COC(=O)[C@]12CCCCC=C1N(Cc1ccc3c(c1)OCO3)C(=O)[C@H](CC(=O)N1CCCC1)C2	14.2	.	53.6*	.	.
Cc1cc(C(=O)N2CCCC(N3CCN(c4cccc(Cl)c4)CC3)C2)nc(C)n1 (centres undefined)	0.0	-0.9	1.5	0.1	-1.6
CC(NC(=O)COC(=O)c1ccc([N+](=O)[O-])o1)c1ccccc1 (centres undefined)	4.5	2.3	-20.4	2.3	-1.2
C=CCN1C[C@H](COC(=O)c2ccc(C)c(C)c2)Oc2cccc(F)c2S1(=O)=O	1.0	.	27.6	.	.
NC(Cc1ccc(Cl)cc1)c1csc(Nc2cc(Oc3ccccc3)ncn2)n1 (centres undefined)	33.6	.	27.8	.	.
Cc1cccc(Cn2nc(-n3cccc3)c3c(C)cc(C)nc32)c1	5.5	-2.2	-16.3	-1.6	-1.7
O=C1N/C(=N\S(=O)(=O)c2ccccc2)S/C1=C\c1cc([N+](=O)[O-])ccc1O	36.8	25.4*	53.6*	20.4*	-16.8
CC(C)c1ccc2c(c1)CC[C@H]1[C@](C)(CN)CCC[C@]21C	38.1*!	.	-1.8	.	.
COc1ccccc1CCNC(=O)C(=O)NCC1OCCN1S(=O)(=O)c1ccc(F)cc1 (centres undefined)	39.1*	-2.0	-17.9	0.3	-3.6
CCN(CC)c1ccc2cc(C(N)=O)c(=O)oc2c1	10.1	0.4	-2.5	0.6	-4.6
COCCCNC(=O)CCc1nc(-c2ccccc2Cl)no1	0.2	-0.7	-11.4	0.7	-3.2
O=C(CCC(=O)N1CCOCC1)NCCc1ccccc1	38.9*	0.4	62.6*	-0.1	0.1
COCCN1C(=O)[C@H]2C[C@@]13O[C@H](C1CCCCC1)N=C3CC1c3ccccc3C[C@@]12C (some centres undefined)	6.0	.	-9.1	.	.
O=C(Cc1ccccc1)Nn1c(O)c(/C=C2\C=Nc3ccccc32)sc1=S	22.3	15.1	54.3*	12.1	-10.5
Cc1cc(C)cc(C(=O)NC(CC(N)=O)c2ccc(N3CCCCCC3)c([N+](=O)[O-])c2)c1 (centres undefined)	-0.4	0.4	12.5	1.2	6.8
Cc1cc(/C=C2\NC(=S)N(C)C2=O)ccc1N1CCCC1	142.3*	69.3*	82.5*	79.4*	-19.5
Nc1ccccc1C(O)(Cc1ccccc1)c1ccccc1 (centres undefined)	-3.9	-2.5	-5.0	-1.6	-5.8

Bioassay records as filed in PubChem BioAssay.
